Bioassay records from PubChem.
KCC2 mod: modulators of human KCC2 chloride dependent transport | Q9H2X9 | KCC2 cells, thallium flux FluoZin-2 fluorescence | B-score of Tl+ flux slope (higher = more flux/activation; lower = inhibition) at 10 µM | 2.2% of 190,000 active | AID 1456;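 active = thallium flux slope and its plate-corrected score both differing from the plate sample mean at a set confidence after two filtering rounds, in either direction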;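 also: slope of fluorescence scaled to starting intensity during 10 to 20 s after thallium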
Target sequence (Q9H2X9 whole entry, looked up): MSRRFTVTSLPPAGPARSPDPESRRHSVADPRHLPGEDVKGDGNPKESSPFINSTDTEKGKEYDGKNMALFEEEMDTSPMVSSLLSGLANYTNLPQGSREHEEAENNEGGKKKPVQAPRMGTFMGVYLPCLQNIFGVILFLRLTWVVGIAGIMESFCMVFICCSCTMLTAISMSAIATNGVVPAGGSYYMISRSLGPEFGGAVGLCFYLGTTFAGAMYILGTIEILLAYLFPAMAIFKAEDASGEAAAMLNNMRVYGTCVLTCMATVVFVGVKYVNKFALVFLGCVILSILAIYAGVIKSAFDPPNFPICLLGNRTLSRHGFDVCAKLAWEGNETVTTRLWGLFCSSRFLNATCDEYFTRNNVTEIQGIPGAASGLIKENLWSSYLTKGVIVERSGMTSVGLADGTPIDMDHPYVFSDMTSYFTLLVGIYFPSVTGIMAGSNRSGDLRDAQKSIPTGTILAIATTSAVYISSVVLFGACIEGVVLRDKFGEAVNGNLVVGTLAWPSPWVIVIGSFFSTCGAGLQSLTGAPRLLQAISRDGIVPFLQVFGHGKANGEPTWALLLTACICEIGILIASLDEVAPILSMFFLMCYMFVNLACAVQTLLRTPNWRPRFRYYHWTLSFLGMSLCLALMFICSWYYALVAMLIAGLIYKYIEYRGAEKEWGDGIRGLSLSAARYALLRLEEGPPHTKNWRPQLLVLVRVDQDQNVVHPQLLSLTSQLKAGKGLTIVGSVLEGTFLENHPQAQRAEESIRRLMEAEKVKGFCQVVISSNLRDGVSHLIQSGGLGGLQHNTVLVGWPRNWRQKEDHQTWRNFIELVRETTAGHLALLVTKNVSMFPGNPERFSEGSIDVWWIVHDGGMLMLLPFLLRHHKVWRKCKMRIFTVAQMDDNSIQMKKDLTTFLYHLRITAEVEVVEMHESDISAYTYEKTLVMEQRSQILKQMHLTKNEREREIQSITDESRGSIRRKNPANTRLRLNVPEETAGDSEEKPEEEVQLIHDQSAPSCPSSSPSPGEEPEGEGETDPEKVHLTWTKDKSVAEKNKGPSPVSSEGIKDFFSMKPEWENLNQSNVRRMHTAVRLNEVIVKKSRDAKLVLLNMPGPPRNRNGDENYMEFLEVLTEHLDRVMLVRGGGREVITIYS
hERG protect: shields human hERG channel from block by proarrhythmic agents. Q12809. CHO-hERG, FluxOR thallium flux, dofetilide IC70 present. activation (rescue from dofetilide block), less the hit threshold, % at 10 µM. 0.51% of 310,000 active. AID 1511;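 active = activation above the mean of controls blocked by dofetilide plus 5 SD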;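 also: thallium influx through hERG after potassium depolarization seen as dye fluorescence rise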
KCNK3 inh: human KCNK3 channel inhibition, primary screen; AID 602410; CHO-KCNK3 thallium flux, FluxOR fluorescence; active compounds read low; B-score at 10 µM; 0.84% of 340,000 active;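 active = B-score under library mean minus 4 SD, starting fluorescence ratio at most library mean plus 5 SD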;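 also: more negative B-score means stronger inhibition of thallium flux through KCNK3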
KCNQ1 act: potentiates or activates the human KCNQ1 potassium channel. AID 2648. 0.35% of 310,000 active. B-score at 10 µM. P51787. CHO-K1 KCNQ1, thallium flux FluxOR fluorescence; active compounds read high;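 active = fluorescence ratio B-score, a plate-corrected score, at least three library SD, with initial intensity B-score within 5 SD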
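Material: CHO-K1 cells stably expressing KCNQ1. Medium: assay buffer for compound exposure, DMSO matched across wells. Reagent: K+/Tl+ depolarizing stimulus. Compound dosing: single-concentration screen. Times: 37 °C overnight plating, 90-min dark dye load, 20-min compound pretreatment. Technique: FluxOR Tl+ flux fluorescence.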
KCNQ1 block: human KCNQ1 channel inhibition; P51787; B-score at 10 µM; CHO-K1 KCNQ1, FluxOR thallium flux fluorescence; active compounds read high; 1.3% of 310,000 active;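 active = compounds whose thallium flux B-score, printed positive for inhibition, exceeds three library SD while starting fluorescence stays within three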;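 also: channel opened by potassium depolarization with thallium stimulus after 20 min compound exposure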
KCNK9 block: human KCNK9 channel inhibition. HEK293 KCNK9, FluxOR thallium flux fluorescence; active compounds read low. B-score at 10 µM. 1.2% of 310,000 active. AID 488922;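 active = ratio B-score over 3 SD below the library mean, with starting fluorescence within 5 SD of its mean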;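 also: negative B-score means less thallium flux so channel inhibition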
The depositor's hits bear a star; i = inactive; . = no result given. Only some compounds are listed: those with a hit (about 4.1% of all), similar ones and a draw of the others.

SMILES	KCC2 mod	hERG protect	KCNK3 inh	KCNQ1 act	KCNQ1 block	KCNK9 block
CC(C)(C)OC(=O)N(CCc1ccccc1)Cc1ccccc1OCc1cccc(NC(=O)C2CCCC2)c1	.	.	i	.	.	.
Cc1ccc(C)c(NC(=S)NNC(=O)c2cc3c(s2)CCC(C)C3)c1 (centres undefined)	28.4*	9.3*	i	i	i	i
COc1ccc(C2=NN(c3ccc(C=O)cc3)C(c3ccccc3)C2)cc1 (centres undefined)	.	-3.7	.	i	6*	i
NS(=O)(=O)c1cccc(NC(=O)CSc2nc3ccccc3c(=O)n2Cc2ccco2)c1	.	.	i	.	.	.
CCCCCC(=O)Nc1nc(C)c(-c2csc(Nc3cc(OC)ccc3OC)n2)s1	1.05	-9.9	i	i	i	-7.25*
CN(C)c1ncc(C2=C(Cl)C(=O)C(N3CCCC3)=C(Cl)C2=O)s1	-1.96	-46.1	i	i	7*	i
COc1cc(S(=O)(=O)Nc2ccc3c(c2)C(=O)N(C)C3=O)ccc1NC(C)=O	.	.	i	.	.	.
O=C(c1ccco1)N1CCN(S(=O)(=O)c2ccc(C3CCCCC3)cc2)CC1	.	8.2*	i	i	i	i
CN(C)CCCNc1c2ccccc2nc2ccccc12	.	-7.5	i	i	i	i
COc1ccc(CN(C)C(=O)c2cccc(S(=O)(=O)N3CCc4ccccc43)c2)c(OC)c1	.	.	i	.	.	.
Cc1ccc(Sc2ncccc2C(=O)NCC(c2ccc(F)cc2)N2CCOCC2)cc1C (centres undefined)	.	-14.7	i	i	i	i
O=C(Nc1ccncc1)C1CCN(S(=O)(=O)c2ccc(Cl)cc2)CC1	.	-12.2	i	i	i	i
CN(CCC#N)C(=O)COC(=O)c1c2c(nc3ccccc13)/C(=C\c1ccco1)CC2	.	.	-8.87*	.	.	.
O=C(Cn1c(=O)n(-c2ccccc2)c(=O)c2sccc21)N1CCCC1	.	-24.4	i	i	6*	i
COc1ccc(C(=O)NC(=S)N(Cc2ccccc2)Cc2ccccc2)cc1	64*	33.3*	i	85*	i	i
c1ccc(OCCN2CCN(C(c3ccccc3)c3ccccc3)CC2)cc1	.	1.9	i	i	6*	i
CS(=O)(=O)N(CC(=O)N/N=C/c1cccc2c1OCCO2)c1ccccc1Br	0.0353	-13.7	i	i	i	i
CN(Cc1ccccc1)C(=S)NC(=O)c1cccs1	.	-0.7	i	39*	i	i
CCOc1ccc(-n2c(=S)sc3c(=O)n(-c4ccccc4)c(SC)nc32)cc1	.	-3.1	i	8*	i	i
O=[N+]([O-])c1ccc(-c2cn(-c3ccc(Cl)cc3)c(=S)[nH]2)cc1	3.66*	-1.9	i	i	i	i
S=c1[nH]nc(-c2ccco2)n1/N=C/c1cccs1	2.31	-3.7	i	i	i	i
CNC(=S)N/N=C(\C)c1ccc(Cl)s1	12.7*	-3.2	i	i	i	i
Fc1ccc(NC(=S)N2CCN(C/C=C/c3ccccc3)CC2)c(F)c1	-1.76	-8.0	i	i	i	i
CCc1cccc(OCC(=O)Nc2cc(S(=O)(=O)N3CCOCC3)ccc2N2CCCC2)c1	.	-12.0	i	i	i	i
COc1cccc(CN(C)C(=S)Nc2ccc(C)c(C)c2)c1	-0.744	4.7*	i	i	i	i
O=C1CCc2cc(S(=O)(=O)NC3CCCCC3)ccc2N1	.	.	i	.	.	.
Cc1ccc(CN2CCN(/N=C/c3cc([N+](=O)[O-])ccc3Cl)CC2)cc1	-0.0929	-6.8	i	i	i	i
C=CCn1c(=S)[nH]c2sc3c(c2c1=O)CCC3	31.1*	16.1*	i	i	i	i
CS(=O)(=O)Nc1ccc(C2=NN(S(=O)(=O)c3ccccc3)C(c3cccs3)C2)cc1 (centres undefined)	-0.398	-6.9	i	i	i	-8.07*
